Data as given in ChEMBL document CHEMBL4433207, “Novel Isoxazole Derivatives with Potent FXR Agonistic Activity Prevent Acetaminophen-Induced Liver Injury” (ACS Med Chem Lett, 2019).
Converted amounts (≈) assume the structure as drawn. The source made the active and inactive calls. No cut-off for these calls is given here.

Assays:
[1] = molecular target: T1, G-protein coupled bile acid receptor 1 (Homo sapiens) (UniProt Q8TDU6); test: Agonist activity at human GPBAR1 expressed in HEK293T cells at 10 uM after 18 hrs by cAMP response element driven luciferase reporter gene assay; format: functional, cell-based
T1 sequence (whole entry): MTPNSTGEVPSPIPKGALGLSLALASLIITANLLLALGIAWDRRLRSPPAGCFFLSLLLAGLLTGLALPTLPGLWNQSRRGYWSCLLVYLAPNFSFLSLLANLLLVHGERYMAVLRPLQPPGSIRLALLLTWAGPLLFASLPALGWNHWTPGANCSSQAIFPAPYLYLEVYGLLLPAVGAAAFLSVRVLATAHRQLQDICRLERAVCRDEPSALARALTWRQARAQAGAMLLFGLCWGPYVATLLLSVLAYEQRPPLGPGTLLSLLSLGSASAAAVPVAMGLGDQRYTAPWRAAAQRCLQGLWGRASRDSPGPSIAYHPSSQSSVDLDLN

Mus musculus [2] = test: Hepatoprotective activity against APAP-induced acute liver injury in C57BL/6N mouse assessed as reduction in plasma ALT levels at 30 mg/kg, po administered 45 mins after APAP challenge; format: functional, organism-based
In short: (§1)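 C57Bl6 mice given a single 500 mg/kg APAP dose, with test agent at 30 mg/kg; surviving mice sacrificed 24 h later, blood and liver collected. Endpoints: serum AST/ALT, liver H&E histology, hepatic Ugt1a1/Ugt2b1/Sult1a1 mRNA, hepatic GSH, SOD activity and MDA, and plasma APAP, APAP-glucuronide and APAP-sulfate by LC–MS/MS. Mean ± SEM, 5–8 animals per group.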

[3] = Half life in rat liver microsomes at 1 uM up to 40 mins by LC-MS/MS method
[4] = Intrinsic clearance in rat liver microsomes at 1 uM up to 40 mins by LC-MS/MS method; settings: read-out: CLH
[5] = Metabolic stability in rat liver microsomes assessed as compound remaining at 1 uM up to 40 mins by LC-MS/MS method relative to control
Mus musculus [6] = test: Hepatoprotective activity against APAP-induced acute liver injury in C57BL/6N mouse assessed as reduction in plasma AST levels at 30 mg/kg, po administered 45 mins after APAP challenge; format: functional, organism-based; in short: as §1
[7] = Aqueous solubility of compound in phosphate buffer at pH 7.4//MeOH after 24 hrs by LC-MS/MS method; format: physicochemical
[8] = molecular target: T2, Oxysterols receptor LXR-beta (Homo sapiens) (UniProt P55055); test: Transactivation of Gal4-fused LXRbeta LBD (unknown origin) expressed in HepG2 cells at 10 uM after 18 hrs by dual-glo luciferase assay; format: cell-based
T2 sequence (whole entry): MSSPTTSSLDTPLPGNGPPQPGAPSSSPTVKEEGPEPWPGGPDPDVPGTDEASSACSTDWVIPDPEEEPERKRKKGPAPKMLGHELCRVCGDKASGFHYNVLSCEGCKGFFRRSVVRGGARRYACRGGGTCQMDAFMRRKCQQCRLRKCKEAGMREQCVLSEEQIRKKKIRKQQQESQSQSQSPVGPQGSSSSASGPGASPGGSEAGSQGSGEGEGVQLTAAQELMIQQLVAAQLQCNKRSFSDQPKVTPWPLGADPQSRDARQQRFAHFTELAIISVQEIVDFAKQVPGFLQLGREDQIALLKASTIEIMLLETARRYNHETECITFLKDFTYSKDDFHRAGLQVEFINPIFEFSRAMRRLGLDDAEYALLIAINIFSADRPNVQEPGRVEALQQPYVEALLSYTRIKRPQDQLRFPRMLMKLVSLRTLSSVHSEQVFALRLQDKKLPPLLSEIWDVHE

[9] = molecular target: T3, Peroxisome proliferator-activated receptor gamma (Homo sapiens) (UniProt P37231); test: Transactivation of Gal4-fused PPARgamma LBD (unknown origin) expressed in HepG2 cells at 10 uM after 18 hrs by dual-glo luciferase assay; format: cell-based
T3 sequence (whole entry): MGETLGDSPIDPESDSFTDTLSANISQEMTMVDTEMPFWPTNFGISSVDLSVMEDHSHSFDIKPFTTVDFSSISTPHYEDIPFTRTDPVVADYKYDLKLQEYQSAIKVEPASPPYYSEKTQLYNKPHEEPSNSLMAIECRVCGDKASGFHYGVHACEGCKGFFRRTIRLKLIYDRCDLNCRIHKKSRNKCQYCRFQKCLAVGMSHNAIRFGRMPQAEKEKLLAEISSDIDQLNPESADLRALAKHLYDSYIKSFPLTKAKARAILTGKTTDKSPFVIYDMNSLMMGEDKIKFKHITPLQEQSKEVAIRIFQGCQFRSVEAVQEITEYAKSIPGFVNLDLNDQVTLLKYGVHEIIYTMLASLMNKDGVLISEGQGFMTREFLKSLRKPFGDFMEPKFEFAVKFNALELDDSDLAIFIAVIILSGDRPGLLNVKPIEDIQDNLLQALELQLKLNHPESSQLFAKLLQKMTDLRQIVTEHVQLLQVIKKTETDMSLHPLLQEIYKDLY

[10] = molecular target: T4, Oxysterols receptor LXR-alpha (Homo sapiens) (UniProt Q13133); test: Transactivation of Gal4-fused LXRalpha LBD (unknown origin) expressed in HepG2 cells at 10 uM after 18 hrs by dual-glo luciferase assay; format: cell-based
T4 sequence (whole entry): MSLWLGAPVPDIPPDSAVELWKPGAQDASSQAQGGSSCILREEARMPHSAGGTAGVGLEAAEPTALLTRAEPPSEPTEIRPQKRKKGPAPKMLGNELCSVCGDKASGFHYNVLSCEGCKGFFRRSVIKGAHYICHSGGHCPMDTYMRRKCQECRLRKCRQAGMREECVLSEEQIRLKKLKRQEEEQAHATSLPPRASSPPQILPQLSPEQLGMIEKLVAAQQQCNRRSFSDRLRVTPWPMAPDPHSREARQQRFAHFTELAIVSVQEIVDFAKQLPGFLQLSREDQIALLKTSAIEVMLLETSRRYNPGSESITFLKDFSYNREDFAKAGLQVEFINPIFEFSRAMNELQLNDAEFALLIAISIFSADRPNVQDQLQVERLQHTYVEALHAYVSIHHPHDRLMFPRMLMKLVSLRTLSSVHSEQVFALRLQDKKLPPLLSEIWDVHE

Activity [1]	SMILES	further results
inactive	COC(=O)c1cccc(OCc2ccc(OCc3c(-c4c(Cl)cccc4Cl)noc3C(C)C)cc2)c1	
inactive	CC(C)c1onc(-c2c(Cl)cccc2Cl)c1COc1ccc(S(C)(=O)=O)cc1	
inactive	COC(=O)c1ccc(OCc2c(-c3c(Cl)cccc3Cl)noc2C(C)C)cc1	
	CC(C)c1onc(-c2c(Cl)cccc2Cl)c1COc1ccc(/C=C/c2cccc(C(=O)O)c2)c(Cl)c1	Activity (Mus musculus [2]): Active; half-life at 1 µM [3]: 41 min; microsomal CLint at 1 µM [4]: 56 µL/min/mg; remaining at 40 min, 1 µM [5]: 48%; Activity (Mus musculus [6]): Active; solubility at 24 h [7]: 152 µM (≈ 82.5 µg/mL)
inactive	CC(C)c1onc(-c2c(Cl)cccc2Cl)c1COc1ccc(COc2cccc(C#N)c2)cc1	
inactive	CC(C)c1onc(-c2c(Cl)cccc2Cl)c1COc1ccc(COc2cccc(C(=O)O)c2)cc1	Activity [8]: inactive; Activity [9]: inactive; Activity [10]: inactive
inactive	CC(C)c1onc(-c2c(Cl)cccc2Cl)c1COc1ccc(-c2cccc(CO)c2)cc1	
inactive	CC(C)c1onc(-c2c(Cl)cccc2Cl)c1COc1cccc(C#N)c1	
inactive	CC(C)c1onc(-c2c(Cl)cccc2Cl)c1COc1ccc(C#N)cc1	
inactive	COC(=O)c1ccc(OCc2ccc(OCc3c(-c4c(Cl)cccc4Cl)noc3C(C)C)cc2)cc1	
inactive	CC(C)c1onc(-c2c(Cl)cccc2Cl)c1COc1ccc(COc2ccc(CO)cc2)cc1	
inactive	COC(=O)c1cccc(-c2ccc(OCc3c(-c4c(Cl)cccc4Cl)noc3C(C)C)cc2)c1	
